Inhibition and IC50 data for 62 molecules are collected here from ChEMBL document CHEMBL1140143, “Combining ligand-based pharmacophore modeling, quantitative structure-activity relationship analysis and in silico screening for the discovery of new potent hormone sensitive lipase inhibitors” (J Med Chem, 2008).

The inhibition is the change of the read-out against control, counted positive when it falls. One may read the IC50 as the concentration that inhibits the measured activity by half. High values mean lower potency, low ones higher potency.

One test has as its target T1, Hormone-sensitive lipase (Rattus norvegicus) (UniProt P15304).
T1 sequence (whole entry): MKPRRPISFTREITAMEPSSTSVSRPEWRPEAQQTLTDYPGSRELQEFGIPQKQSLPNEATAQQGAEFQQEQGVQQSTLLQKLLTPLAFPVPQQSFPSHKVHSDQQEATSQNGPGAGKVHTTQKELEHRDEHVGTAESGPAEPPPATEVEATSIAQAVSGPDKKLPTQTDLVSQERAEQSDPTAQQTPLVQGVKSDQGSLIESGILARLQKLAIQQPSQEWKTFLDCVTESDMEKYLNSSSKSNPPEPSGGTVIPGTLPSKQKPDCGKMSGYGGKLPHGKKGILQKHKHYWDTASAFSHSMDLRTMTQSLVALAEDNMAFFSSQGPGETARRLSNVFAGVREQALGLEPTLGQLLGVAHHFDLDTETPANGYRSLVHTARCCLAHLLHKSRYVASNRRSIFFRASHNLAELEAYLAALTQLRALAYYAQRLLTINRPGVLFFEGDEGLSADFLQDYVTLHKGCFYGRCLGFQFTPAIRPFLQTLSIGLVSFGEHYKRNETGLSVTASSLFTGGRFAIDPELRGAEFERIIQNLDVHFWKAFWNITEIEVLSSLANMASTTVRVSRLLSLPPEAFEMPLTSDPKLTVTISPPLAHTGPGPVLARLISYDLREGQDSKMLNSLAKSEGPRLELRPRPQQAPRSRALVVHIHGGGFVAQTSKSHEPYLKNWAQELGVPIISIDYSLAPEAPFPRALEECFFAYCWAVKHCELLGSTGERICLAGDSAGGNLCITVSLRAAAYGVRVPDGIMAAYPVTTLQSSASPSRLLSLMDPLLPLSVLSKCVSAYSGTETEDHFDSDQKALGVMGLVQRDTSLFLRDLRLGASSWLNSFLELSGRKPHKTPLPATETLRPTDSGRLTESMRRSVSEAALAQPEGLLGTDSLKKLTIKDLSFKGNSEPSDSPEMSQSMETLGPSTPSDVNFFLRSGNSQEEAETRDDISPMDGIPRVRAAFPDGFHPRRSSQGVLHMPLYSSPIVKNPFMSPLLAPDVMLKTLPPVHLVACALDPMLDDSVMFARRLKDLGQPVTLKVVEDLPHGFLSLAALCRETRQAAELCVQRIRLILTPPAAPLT
The experiment in a line: Inhibition of HSL in Wistar rat isolated fat cells at 10 uM by spectrophotometric assay. Summed up: (§1)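 HSL extract from male Wistar rat epididymal fat cells (collagenase-isolated, homogenized in Tris-HCl pH 7.0/sucrose, ether-extracted supernatant). Enzyme preincubated with compound 30 min at 37 °C, then p-nitrophenyl butyrate added at 10 µM in phosphate buffer pH 7.25 with dithioerythritol; DMSO ≤1.0%. A400 read at 1, 3, 6 min at 37 °C; residual activity versus no-compound control; mean of ≥3 measurements.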
Molecule `COc1ccc(C(O)c2cc3ccccc3n2S(=O)(=O)c2ccccc2)cc1` (centres undefined) showed an inhibition of 29%.
Still for that read-out and setting: in the case of `CCOC(=O)c1c(C)c2c(n1C)CC/C(=C\N1CCCCC1)C2=O` it was 10%.
The same measure, in the same setting: for `Cc1ncc(COCc2ccccc2)c(CO)c1OCc1ccccc1` the value was 31%.
For the molecule `COc1cc(CNC(=O)CCCC/C=C/C(C)C)ccc1O`, the inhibition worked out at 33%.
Still for that read-out and setting: for `COC(=O)C1Oc2ccc(Cl)cc2C1=O` (centres undefined) the value was 3%; for `O=S(=O)(Oc1ccc(Cl)cc1)c1ccc(Cl)cc1`, 26%; for `COC(=O)Cc1nc2ccc(OC)cc2nc1O`, 15%.
Same read-out and setting: in the case of `COc1ccc(C(=O)c2ccccc2)c(O)c1` [OXYBENZONE] it was 44%; in that of `CC(C)=NNc1ccnc(SCc2ccccc2)n1`, 2%.
`COC1=CC(=O)OC(C)(c2ccccc2)C1` (centres undefined) registered an inhibition of 24%.
The same measure, in the same setting: in the case of `COC1=CC(=O)OC(c2ccco2)C1` (centres undefined) it was 12%; in that of `CCSCc1ccccc1OC(=O)NC` [ETHIOFENCARB], 52%; in that of `COc1ccc(Br)c(C(=O)O)c1OS(=O)(=O)c1ccc(C)cc1`, 30%.
Still for that read-out and setting: for `COC(=O)c1nnn(CCc2c[nH]c3ccccc23)c1C(=O)OC` the value was 52%.
As for `O=C(NC(Cc1ccccc1)C(=O)O)C(=O)c1c[nH]c2ccc(Cl)cc12` (centres undefined), the inhibition was found to be 26%.
On the same count and under the same terms, in the case of `O=C(/C(=N/c1ccccc1)NO)c1ccccc1` it was 23%; in that of `O=C(OCc1ccccc1)c1ccccc1` [BENZYL BENZOATE], 66%.
`COc1ccc2cc([C@H](C)C(=O)O)ccc2c1`: the inhibition worked out at 64%.
Same read-out and setting: in the case of `O=C(CC(=O)c1ccccc1)c1ccccc1` it was 28%; in that of `CCC(CCC#N)C(=O)c1ccc(C)o1` (centres undefined), 14%; in that of `COc1ccc(Cc2ccc3nc(O)cc(C)c3c2)cc1S(=O)(=O)O`, 24%.
`COC(=O)c1ccc(C)c(NS(=O)(=O)c2ccc3c(c2)c(=O)sn3C)c1` gave an inhibition of 24%.

A further test concerns the target T2, Hormone-sensitive lipase (Rattus norvegicus, UniProt P15304).
T2 sequence (P15304 whole entry): T1 sequence (whole entry)
The test is described as follows: Inhibition of HSL in Wistar rat isolated fat cells by spectrophotometric assay.
In turn, `COc1ccc(C(=O)c2ccccc2)c(O)c1` [OXYBENZONE] displayed an IC50 of 3250 nM.
`COc1cccc(CSC(C(=O)O)c2ccccc2)c1` (centres undefined) displayed a concentration for half-maximal inhibition (IC50) of 510 nM.
The same measure, in the same setting: for `CCSCc1ccccc1OC(=O)NC` [ETHIOFENCARB] the value was 370 nM; for `COC(=O)c1nnn(CCc2c[nH]c3ccccc23)c1C(=O)OC`, 5000 nM; for `O=C(OCc1ccccc1)c1ccccc1` [BENZYL BENZOATE], 1100 nM.
In turn, `COC(=O)c1cc(Oc2ccc(Cl)cc2Cl)ccc1[N+](=O)[O-]` [BIFENOX] yielded an IC50 of 430 nM.
On the same count and under the same terms, for `Cc1c(C(C)C)c(=O)on1C(=O)N1CCCCCC1` the value was 62 nM; for `CCOC(=O)C1CCCN(C(=O)n2oc(=O)c(C(C)C)c2C)C1` (centres undefined), 28 nM.
On the same count and under the same terms, for `CCCCCCSc1nc(-c2ccc(Cl)cc2)nn1C(=O)N(C)c1ccccc1` the value was 7.06 nM.
In turn, `Cc1c(C2CCSCC2)c(=O)on1C(=O)N1CCCCC1` gave a 50% inhibitory concentration (IC50) of 11 nM.
The same measure, in the same setting: for `CSc1nc(-c2ccc(Cl)cc2)nn1C(=O)N(C)c1ccccc1` the value was 2.82 nM.
The same measure, in the same setting: for `Cc1c(C(C)C)c(=O)on1C(=O)N1CC(C)CCC1C` (centres undefined) the value was 460 nM.
On to `Cc1c(C(C)C)c(=O)on1C(=O)N1CCCCC1`, for which the half-maximal inhibitory concentration (IC50) came to 2 nM.
Still for that read-out and setting: in the case of `Cc1c(C(C)C)c(=O)on1C(=O)N1CCNCC1` it was over 1000 nM; in that of `CCCCCCSc1nc(-c2ccc(Cl)cc2)nn1C(=O)N1CCOCC1`, 882 nM; in that of `Cc1c(C(C)C)c(=O)on1C(=O)N1CCSCC1`, 8 nM.
The same measure, in the same setting: in the case of `CN(C(=O)n1nc(-c2ccc(Cl)cc2)nc1SCC(F)(F)F)c1ccccc1` it was 3 nM.
Still for that read-out and setting: in the case of `CCCSc1nc(-c2ccc(Cl)cc2)nn1C(=O)N(C)C` it was 1.06 nM; in that of `O=C(N1CCOCC1)n1nc(-c2ccc(Cl)cc2)nc1SCC(F)(F)F`, 159 nM.
`Cc1c(C(C)C)c(=O)on1C(=O)N1CCCCCCC1` yielded a half-inhibitory concentration (IC50) of 900 nM.
Still for that read-out and setting: for `O=C(N1CCCCC1)n1nc(-c2ccc(Cl)cc2)nc1SCC(F)(F)F` the value was 7.06 nM.
On the same count and under the same terms, in the case of `Cc1c(C(C)C)c(=O)on1C(=O)N1CCC(c2ccc(C(C)(C)C)cc2)CC1` it was 480 nM.
The same measure, in the same setting: for `CSc1nc(-c2cccc3ccccc23)nn1C(=O)N(C)C` the value was 35.3 nM; for `Cc1c(C(C)C)c(=O)on1C(=O)N1CC(C)CC(C)C1` (centres undefined), 326 nM; for `CSc1nc(-c2ccc(OC(F)(F)F)cc2)nn1C(=O)N(C)c1ccccc1`, 4.41 nM.
On to `Cc1c(C(C)C)c(=O)on1C(=O)N1CCC(c2ccc(C(F)(F)F)cc2)CC1`, for which the IC50 amounted to 160 nM.
For `CCCCOc1ccc(Oc2ccc(C(F)(F)F)cc2[N+](=O)[O-])cc1`, 210 nM corresponded to half-maximal inhibition (IC50).
On the same count and under the same terms, for `Cc1c(C2CCCC2)c(=O)on1C(=O)N1CCC(c2ccccc2)CC1` the value was 24 nM; for `Cc1c(C(C)C)c(=O)on1C(=O)NCC1CCCCC1`, 72 nM; for `COc1ccc(-c2nc(SC)n(C(=O)N(C)C)n2)cc1`, 15.9 nM.
With `Cc1c(C(C)C)c(=O)on1C(=O)N(C)Cc1ccccc1`, the concentration for half-maximal inhibition (IC50) stood at 5 nM.
Same read-out and setting: in the case of `Cc1c(CCOc2ccccc2)c(=O)on1C(=O)N1CCCCC1` it was 4 nM.

The target in another test is T1, Hormone-sensitive lipase (Rattus norvegicus). The experiment in a line: Inhibition of HSL in Wistar rat isolated fat cells at 1 uM by spectrophotometric assay. Summed up: as §1
In the case of `O=C(/C=C/c1ccccc1)OCCc1ccccc1`, the inhibition was 12%.
Still for that read-out and setting: for `O=c1c(O)c(-c2ccccc2)oc2ccccc12` the value was 23%; for `CC(C)C(C(=O)OC(C#N)c1cccc(Oc2ccccc2)c1)c1ccc(Cl)cc1` (centres undefined), 37%.
On the same count and under the same terms, in the case of `Cc1ccc(-c2nc(SCc3ccccc3)nc(O)c2CCO)cc1` it was 45%; in that of `COc1cccc(CSC(C(=O)O)c2ccccc2)c1` (centres undefined), 67%; in that of `CCOc1ccc([Si](C)(C)CCCc2ccc(F)c(Oc3ccccc3)c2)cc1`, 6%.
`CC(=O)Oc1cc(OCCCc2ccc(F)cc2)cc2c1-c1ccccc1CC2`: the inhibition worked out at 24%.
Same read-out and setting: in the case of `O=C(COC(=O)c1ccccc1)c1ccccc1` it was 9%; in that of `COC(=O)c1cc(Oc2ccc(Cl)cc2Cl)ccc1[N+](=O)[O-]` [BIFENOX], 60%; in that of `O=C(O)/C(=N\OCc1ccccc1)c1ccccc1`, 21%.
Same read-out and setting: for `CC(C)[C@H](C(=O)O[C@H](C#N)c1cccc(Oc2ccccc2)c1)c1ccc(Cl)cc1` the value was 33%; for `Cc1ccc(S(=O)(=O)Nc2cccc3cc(Cl)ccc23)cc1`, 15%.
On the same count and under the same terms, for `CCOC(=O)c1nc2ccccc2nc1NCc1ccc(OC)cc1` the value was 27%; for `CC1(C)C(C(=O)OC(C#N)c2cccc(Oc3ccccc3)c2)C1(C)C` (centres undefined), 35%; for `CCCCOc1ccc(Oc2ccc(C(F)(F)F)cc2[N+](=O)[O-])cc1`, 64%.
